Compounds with a hit are over-represented: about 3.9% of the library has one in this group of screens.
M1 antag: blocks human M1 muscarinic receptor; 1.3% of 360,000 active; inhibition, % at 3 µM; CHO-K1 hM1, Fluo-8 calcium fluorescence, ACh EC80 antagonist;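 active means percent inhibition above its own plate's cutoff, namely the mean of that plate's compound wells plus 3 SD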;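 further: peak over basal fluorescence ratio during 140 s after agonist addition; 0% = ACh EC80 plus DMSO and 100% = DMSO alone without agonist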
M1 PAM: potentiates human M1 receptor response to acetylcholine | P11229 | CHO-K1 hM1, Fluo-8 calcium fluorescence, ACh EC20; 0% = ACh EC20, 100% = maximal ACh | activation, % at 3 µM | 0.088% of 360,000 active; in the data active means activation above about 19%, passing the limit was not always enough
HTR2A ag: agonists of mouse serotonin 5-HT2A receptor (HTR2A). CHO-K1 mHTR2A beta-arrestin complementation, luminescence; percent of 30 µM serotonin response. activation, % at 7.6 µM. 0.66% of 360,000 active;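 active means activation above a run cutoff, the mean activation of all tested compounds plus 3 SD, cut at about 14% in these data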;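 further: 0% = plate median of compound wells and 100% = 30 µM serotonin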
Target sequence (P35363 whole entry, looked up): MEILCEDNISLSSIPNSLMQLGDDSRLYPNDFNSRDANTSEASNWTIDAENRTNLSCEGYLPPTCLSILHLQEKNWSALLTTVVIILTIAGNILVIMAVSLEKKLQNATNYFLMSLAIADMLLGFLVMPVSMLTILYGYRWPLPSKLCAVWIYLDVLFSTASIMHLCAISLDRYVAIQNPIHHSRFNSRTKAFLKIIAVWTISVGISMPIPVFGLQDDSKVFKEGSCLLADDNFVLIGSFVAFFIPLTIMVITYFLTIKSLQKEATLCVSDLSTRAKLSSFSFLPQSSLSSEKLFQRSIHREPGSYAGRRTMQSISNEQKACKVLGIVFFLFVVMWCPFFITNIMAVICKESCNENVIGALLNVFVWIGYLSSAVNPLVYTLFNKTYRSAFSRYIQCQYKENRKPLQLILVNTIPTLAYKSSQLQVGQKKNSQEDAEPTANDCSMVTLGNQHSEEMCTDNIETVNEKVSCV
TAAR1 agonist: agonists of human TAAR1; activation, % at 3 µM; AID 624467; CHO RD-HGA16 TAAR1, Fluo-8 calcium fluorescence; vehicle wells 0%, saturating PEA agonist 100%; 0.99% of 360,000 active; Q96RJ0;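 active means activation above the mean activation of all test compounds in the run plus 3 SD, cut at about 38% in these data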
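Assay system: CHO-derived RD-HGA16 cells with stable Gα16 and human TAAR1; timing: 17-24 h seeding, 75 min 37 °C dye, 30 min RT; read-out: % activation from peak over basal fluorescence ratio, DMSO-to-PEA scaled; measured by: kinetic Fluo-8 calcium fluorescence; benchmarks: low control DMSO, high control PEA (EC100); doses: 3 µM single concentration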
CHRM1 agonist: human M1 muscarinic receptor agonism | P11229 | CHO-K1 hM1, Fluo-8 calcium fluorescence, agonist mode; 0% DMSO, 100% acetylcholine EC100 | activation, % at 3 µM | 0.33% of 360,000 active | AID 588814;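 active means activation above the run's mean compound activation plus 3 SD, cut at about 16% in these data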;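 further: peak over basal fluorescence ratio within a 140 s kinetic read after compound addition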
TAAR1 antag: human TAAR1 antagonism; CHO RD-HGA16 TAAR1, Fluo-8 calcium fluorescence, antagonist; inhibition, % at 3 µM; 1.5% of 360,000 active; AID 624466;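 active means inhibition above a per-plate cutoff, the mean inhibition of test compounds on that plate plus 3 SD, cut at about 49% in these data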;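 further: 0% = DMSO plus EC80 beta-PEA response and 100% = DMSO alone without agonist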
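System: CHO RD-HGA16 cells bearing hTAAR1. Reagent: EC80 β-phenethylamine stimulus. Schedule: seeding 17-24 h prior, 75-min 37 °C, 30-min RT dye loading. Signal: Fluo-8 intracellular calcium dye fluorescence, real-time kinetic reads. Read-out: % inhibition from peak post-agonist over basal fluorescence ratio. Benchmarks: vehicle wells and EC80 agonist wells. Replicates: n of 1.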
Numbers without * were called inactive; x = not tested or not shown.

SMILES	M1 antag	M1 PAM	HTR2A ag	TAAR1 agonist	CHRM1 agonist	TAAR1 antag
CC(C(=O)NC1CCCC1)N(C(=O)Cn1nnc(-c2ccc(F)cc2)n1)c1ccccc1F (stereo not drawn)	22.0	-7.1	1.7	19.2	-6.5	51.6*
O=C(NCc1cccs1)c1ccc(-c2ccc(F)c(F)c2)c2ccoc12	-24.8	16.1	0.7	2.4	-0.9	6.9
O=C(CC1(O)CCCCC1)OC1CCCC1	-14.6	7.3	-0.9	x	-3.4	x
Cc1cc(NC(=O)c2ccc(-c3ccccc3[N+](=O)[O-])o2)no1	-13.8	7.7	-8.3	4.0	-2.3	1.7
CN(C)c1ccc(-c2csc(C(O)c3cccc(Cl)c3)n2)cc1 (stereo not drawn)	41.5*	-24.4	2.1	52.1*	18.5*	73.4*
c1ccc(COc2ccc(OCCCN3CCCCC3)cc2)cc1	49.6*	-26.2	0.3	14.6	-4.6	-14.3
COc1cc2c(cc1OC)/C(=C/C(=O)c1ccc(OC)c([N+](=O)[O-])c1)NCC2	-5.8	-1.8	9.9	10.9	-7.0	31.4
C[C@H](O)[C@@H]1CN2CCc3c([nH]c4ccccc34)[C@@H]2C[C@@H]1N(C)Cc1cc(Cl)cc(Cl)c1	-2.8	-5.3	-0.1	3.3	32.7*	-10.7
Cc1[nH]c(=S)[nH]c(=O)c1Cc1ccccc1	-33.7	12.6	-3.7	7.0	1.1	-12.7
COC(=O)c1cc2c(c3c4ccccc4n(S(=O)(=O)c4ccc(OC)cc4)c13)C(=O)N(Cc1ccco1)C2	x	x	x	-0.4	x	-27.4
CC1=C(C(=O)OCc2ccccc2)C(c2cccc(Br)c2)NC(=O)N1 (stereo not drawn)	13.3	-5.8	2.6	2.5	-5.8	3.4
O=C1C(CCc2ccccc2)ON=C(c2cnccn2)N1Cc1ccc(F)cc1 (stereo not drawn)	-2.5	-4.0	-5.1	-0.2	-5.0	29.8
CCCc1cc(=O)oc2cc(OCC(=O)N3CCN(C(=O)C4COc5ccccc5O4)CC3)ccc12 (stereo not drawn)	20.7	-10.2	-1.3	7.1	-1.1	49.1*
S=c1[nH]nc(-c2cccs2)n1/N=C/c1c(Cl)cccc1Cl	10.8	4.4	4.8	47.5*	20.5*	52.6*
CC(C)N1CCCC(C)(C(=O)Nc2cccc(Oc3ccccc3)c2)C1 (stereo not drawn)	35.9*	-20.4	0.7	-1.3	-10.5	-11.0
O=C(CCS(=O)(=O)CCN1CCOCC1)NCNC(=O)CCS(=O)(=O)CCN1CCOCC1	-6.8	4.3	0.8	0.3	-8.5	-8.4
CCCN1C2CCCC1CC(NC(=O)c1ccccc1F)C2 (stereo not drawn)	9.6	-7.0	2.3	-0.1	-5.1	1.2
O=C(Nc1cccc(S(=O)(=O)N2CCCC2)c1)c1cc(-c2ccccn2)nc2ccccc12	16.9	-12.5	-4.6	21.0	-3.5	53.3*
COC(=O)Cc1ccc(NC(=S)N2CCN(c3ccc(F)cc3)CC2)cc1	11.8	-6.7	-0.7	4.7	-2.6	1.1
CCOc1ccc(C(=O)NC(=S)Nc2ccccc2N2CCC(C)CC2)cc1[N+](=O)[O-]	5.8	0.8	4.0	1.4	-2.2	-18.7
CCCCn1c(N)c(N(CCOC)C(=O)c2ccc(S(=O)(=O)N3CCC(C)CC3)cc2)c(=O)[nH]c1=O	1.4	1.6	0.3	0.7	-0.7	-12.2
COc1cc2c(cc1OC)C(C)N(C(=O)c1cc3c(C)cc(C)cc3[nH]1)CC2 (stereo not drawn)	-13.5	8.1	1.4	-1.2	-1.8	-23.8
O=C(N/N=C/c1ccc(O)cc1)Nc1cccc2nsnc12	4.9	5.8	-10.3	38.2*	-5.9	66.9*
CC1CCN(CCc2nc3cc(NC(=O)NC4CCCCC4)ccc3n2C)CC1	36.0*	-19.1	-0.8	1.6	-7.7	11.1
N#CCCn1c(SCC(=O)N2CCN(S(=O)(=O)c3ccccc3)CC2)nc2ccccc21	64.1*	-21.5	1.0	3.0	-6.0	-5.7
SMILES	M1 antag	M1 PAM	HTR2A ag	TAAR1 agonist	CHRM1 agonist	TAAR1 antag
O=C(Cn1cc([N+](=O)[O-])cn1)N1CCc2ccccc21	-2.8	7.7	16.2*	1.1	-4.2	-17.4
C=CCNC(=S)NNC(=O)COc1ccc2cc(Br)ccc2c1	1.5	5.9	15.8*	3.9	-0.5	27.3
c1cc2c3c(cccc3c1)C(N1CCOCC1)=N2	-10.0	9.0	2.1	-0.5	-2.5	18.5
CN(C)C(=O)COC(=O)c1ccccc1NC(=O)c1ccco1	-0.1	3.7	0.5	5.4	-3.4	-0.5
O=C(c1cccs1)N(c1ccc(Br)cc1)C1C=CS(=O)(=O)C1 (stereo not drawn)	-5.3	16.4	4.0	16.1	-3.3	-4.3
CCO[C@H]1OC(C(=O)NCc2ccccc2)=C[C@@H](c2ccc3c(c2)OCO3)[C@@H]1CCCO	6.8	-4.7	12.3	50.4*	17.9*	17.5
CCNS(=O)(=O)c1ccc(CCC(=O)Nc2cc(Cl)ccc2Oc2ccccc2)cc1	27.5	-16.1	-0.7	19.7	-5.2	82.9*
COc1ccc(-c2cc(C(=O)NCC(c3ccccc3)N(C)C)c3ccccc3n2)cc1OC (stereo not drawn)	-9.0	-0.6	-18.7	12.0	-5.7	26.7
O=S1(=O)CCC(NC(=S)Nc2ccccc2)C1 (stereo not drawn)	-33.8	28.9*	5.8	1.9	1.7	-27.3
CCN(CC1CCCN(CCc2cccc(F)c2)C1)C(=O)c1ccc(CSC)o1 (stereo not drawn)	60.8*	-24.0	-10.5	0.1	-6.8	-21.6
CC(C)(C)C(=O)c1c(N)[nH]c(C(=O)c2ccccc2)c1-c1ccc([N+](=O)[O-])cc1	x	x	x	0.4	x	4.1
COc1cccc(CNC(=S)Nc2cc(C)ccc2C)c1	0.1	3.6	0.8	5.2	-13.1	17.2
CN(CC(=O)NCc1ccc(F)cc1)CC(=O)Nc1ccc(Cl)c(C(F)(F)F)c1	29.2	-2.5	-13.5	36.9	16.2*	14.6
Cc1ccc(CN2C(=O)C(=O)c3cc(C)ccc32)cc1	5.1	1.0	-5.4	4.8	-2.2	32.7
CC(C)(C)OC(=O)C[C@H]1C/C=C\C[C@@H](CC(=O)N(CCO)Cc2ccccc2)C(=O)N[C@H](Cc2c[nH]c3ccccc23)COC1=O	9.6	-4.0	-3.8	0.7	-5.0	3.4
CC(C)C1Cc2c(sc3c2c(=O)n(-c2ccccc2)c2n[nH]c(=S)n32)CO1 (stereo not drawn)	-0.1	2.3	-0.5	0.1	-2.9	-32.7
CC(=O)OCCCCCCCCCCC[N+]1(C)CCCCC1	64.7*	-22.8	-3.7	17.4	-5.9	-6.2
CC(Cc1ccccc1)NC(=O)CSc1nc2nc3c(cc2c(=O)n1-c1ccccc1)COC(C)(C)C3 (stereo not drawn)	-4.9	8.5	5.0	5.2	16.2*	4.6
Nc1nonc1-n1nnc(C(=O)N/N=C/c2cc(Br)cs2)c1-c1ccccc1	-15.8	14.9	-2.9	40.7*	12.7	1.0
